Experimental findings from ChEMBL document CHEMBL1153441 (J Med Chem, 2009) are described below.

Assay [1] deals with T1, 5-hydroxytryptamine receptor 7 (Homo sapiens, UniProt P34969). The assay can be described thus: Displacement of [3H]LSD from human recombinant 5HT7 receptor expressed in CHOK1 cells. The format is cell-based, CHO-K1. The essentials:
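Transfected CHO-K1 membranes in 50 mM Tris-HCl, 10 mM MgSO4, 0.5 mM EDTA, pH 7.4, incubated 120 min at 27 °C with 3 nM [3H]LSD; nonspecific binding with 25 µM clozapine. Ligands screened at 1 µM, then six-concentration curves if displacement over 55%.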

Assay [2] concerns the target T2, 5-hydroxytryptamine receptor 1A (Homo sapiens, UniProt P08908).
T2 sequence (P08908 whole entry): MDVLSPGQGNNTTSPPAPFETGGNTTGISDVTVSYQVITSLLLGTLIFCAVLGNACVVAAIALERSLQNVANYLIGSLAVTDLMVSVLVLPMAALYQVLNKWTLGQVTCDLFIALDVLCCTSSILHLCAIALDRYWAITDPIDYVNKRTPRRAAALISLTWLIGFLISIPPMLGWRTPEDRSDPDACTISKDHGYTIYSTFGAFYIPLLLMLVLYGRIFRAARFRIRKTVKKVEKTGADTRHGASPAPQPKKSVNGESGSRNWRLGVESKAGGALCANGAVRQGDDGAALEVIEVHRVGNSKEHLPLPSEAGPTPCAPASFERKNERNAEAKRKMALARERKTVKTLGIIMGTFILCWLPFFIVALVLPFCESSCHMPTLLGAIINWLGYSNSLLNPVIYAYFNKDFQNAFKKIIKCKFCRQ
The assay can be described thus: Displacement of [3H]8-OH-DPAT from human recombinant 5HT1A receptor expressed in HEK293 cells. The format is cell-based. The essentials:
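Membranes from HEK-293 cells expressing human 5-HT1A receptor were incubated in the dark with 4.9 nM [3H]-8-OH-DPAT for 120 min at 37 °C in 50 mM Tris-HCl, 5 mM MgSO4, pH 7.4. Nonspecific binding was taken with 10 µM 5-HT. Filters were presoaked in 0.5% PEI, and bound radioactivity was counted by scintillation. Compounds were screened at 1 µM, then given six-point curves; Ki was derived by Cheng-Prusoff. Triplicates, 2-4 experiments.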
A general note: Loss of bound radioactivity is the signal in a displacement assay; it reports binding, not function.

For assay [3], the target named is T1, 5-hydroxytryptamine receptor 7. As to the kind of experiment: Agonist activity at human recombinant 5HT7 receptor expressed in CHOK1 cells assessed as increase in cAMP levels by HTRF assay. In kind it is functional, cell-based, CHO-K1. A general note: cAMP levels reflect the balance of adenylyl cyclase and phosphodiesterase activity.
For assay [4] the target is unchanged. As to the kind of experiment: Agonist activity at human recombinant 5HT7 receptor expressed in CHOK1 cells assessed as increase in cAMP levels by HTRF assay relative to serotonin. The format is functional, cell-based. Conditions: CHO-K1.
Assay [5] has the same target. The assay can be described thus: Antagonist activity at human recombinant 5HT7 receptor expressed in CHOK1 cells assessed as inhibition of serotonon-induced increase in cAMP levels by HTRF assay. In kind it is functional, cell-based. The note with it: CHO-K1.
For the next assay, the species on record is Homo sapiens. The assay can be described thus: Selectivity for human recombinant 5HT7 receptor over human recombinant 5HT1A receptor.
Assay [6] addresses T1, 5-hydroxytryptamine receptor 7. The assay can be described thus: Antagonist activity at human recombinant 5HT7 receptor expressed in CHOK1 cells assessed as inhibition of serotonon-induced increase in cAMP levels by HTRF assay relative to untreated control. The format is functional, cell-based, CHO-K1.
Assay [7] concerns the target T3, 5-hydroxytryptamine receptor 1A (Homo sapiens) (UniProt P08908).
T3 sequence (whole entry): T2 sequence (P08908 whole entry)
As to the kind of experiment: Displacement of [3H]8-OH-DPAT from human recombinant 5HT1A receptor expressed in HEK293 cells at 1 uM. In kind it is cell-based. In outline: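 Membranes from transfected HEK-293 cells in 50 mM Tris-HCl, 5 mM MgSO4, pH 7.4, incubated in the dark 120 min at 37 °C with 4.9 nM [3H]8-OH-DPAT and 1 µM ligand (hydrochloride salt), triplicate. Nonspecific binding with 10 µM 5-HT. Filtration on 0.5% PEI-soaked filters, ice-cold Tris washes, scintillation counting; percent displacement.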

T1 sequence (P34969 whole entry): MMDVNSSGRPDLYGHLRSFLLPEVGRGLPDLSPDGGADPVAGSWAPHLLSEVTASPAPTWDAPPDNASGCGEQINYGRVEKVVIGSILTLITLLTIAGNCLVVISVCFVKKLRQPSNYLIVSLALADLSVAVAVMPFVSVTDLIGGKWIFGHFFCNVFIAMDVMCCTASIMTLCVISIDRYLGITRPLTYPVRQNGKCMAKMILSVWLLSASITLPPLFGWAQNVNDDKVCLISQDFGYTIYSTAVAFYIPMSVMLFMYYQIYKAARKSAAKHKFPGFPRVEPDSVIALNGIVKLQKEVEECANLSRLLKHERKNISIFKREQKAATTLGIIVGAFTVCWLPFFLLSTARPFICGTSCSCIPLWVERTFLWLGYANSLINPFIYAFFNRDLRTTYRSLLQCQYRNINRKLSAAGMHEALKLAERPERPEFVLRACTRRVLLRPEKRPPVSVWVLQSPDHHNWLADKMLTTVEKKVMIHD

A word on the Ki: it is a dissociation constant, usually derived from enzyme kinetics or from competition with a known ligand. As a reminder, the EC50 is the midpoint of the concentration-response curve. Consider `O=C1Cc2ccccc2N1CCCCN1CCc2ccccc2C1`, for which the Ki in assay [1] was 7 nM; in assay [2], 219 nM. For the same compound, the EC50 in assay [3] was found to be 310 nM. The Activity entry in assay [3] (CHO-K1) is “Dose-dependent effect”; in assay [4], 40%; in assay [5], “Dose-dependent effect”. For the same compound, the Ratio Ki in the assay filed under Homo sapiens was found to be 31.

Consider `O=C1Cc2ccccc2N1CCN1CCc2ccccc2C1`, for which the figures for the Ki in assay [1] and in assay [2] were 350 nM and above 1000 nM, respectively.

As to `O=C1Cc2ccccc2N1CC#CCN1CCN(c2cccc3ccccc23)CC1`, the Ki in assay [1] was above 1000 nM; in assay [2], 26 nM.

For `COc1ccccc1N1CCN(CCCCN2C(=O)Cc3ccccc32)CC1`, the figures for the Ki in assay [1] and in assay [2] were 32 nM and above 1000 nM, respectively.

`O=C1c2ccccc2CN1CCCCCN1CCN(c2ccccc2)CC1`: the Ki in assay [1] was 203 nM; in assay [2], above 1000 nM.

As for `O=C1Cc2ccccc2N1Cc1cccc(CN2CCN(c3cccc4ccccc34)CC2)c1`, the inhibition constant (Ki) in assay [1] and in assay [2] was above 1000 nM in each case.

Regarding `O=C1Cc2ccccc2N1CCCCN1CCC(c2ccccc2)CC1`, the values for the Ki in assay [1] and in assay [2] were 160 nM and above 1000 nM, respectively.

As for `O=C1Cc2ccccc2N1CCCCN1CCN(c2ccccc2)CC1`, the Ki in assay [1] was 74 nM; in assay [2], 124 nM.

In the case of `O=C1Cc2ccccc2N1CCCCN1CCCC(c2ccccc2)C1` (stereo not drawn), the Ki in assay [1] was 193 nM; in assay [2] it was above 1000 nM.

Consider `O=C1Cc2ccccc2N1CCCCCN1CCN(c2cccc3[nH]cnc23)CC1`, for which the results for the Ki in assay [1] and in assay [2] were 68 nM and 18.1 nM, respectively.

Consider `COc1ccccc1N1CCN(CCCCN2Cc3ccccc3C2=O)CC1`, for which the results for the Ki in assay [1] and in assay [2] were 158 nM and above 1000 nM, respectively.

For the compound `O=C1Cc2ccccc2N1CCCCN1CCN(c2cccc3ccccc23)CC1`, the Ki in assay [1] is 47 nM; in assay [2], 22 nM.

Take `O=C1Cc2ccccc2N1C/C=C\CN1CCN(c2cccc3ccccc23)CC1`: the Ki in assay [1] came out at 250 nM; in assay [2], 11.5 nM.

Consider `O=C1Cc2ccccc2N1C/C=C/CN1CCN(c2cccc3ccccc23)CC1`, for which the Ki in assay [1] came out at 69 nM; in assay [2], 39 nM.

For the compound `O=C1Cc2ccccc2N1CCCCCN1CCN(c2cccc3ccccc23)CC1`, the results for the inhibition constant Ki in assay [1] and in assay [2] were 69 nM and 16 nM, respectively.

Turning to `O=C1Cc2ccccc2N1CCCN1CCc2ccccc2C1`, the Ki in assay [1] is 105 nM; in assay [2], above 1000 nM.

For `O=C1c2ccccc2CN1CCCCN1CCN(c2ccccc2)CC1`, the Ki in assay [1] is above 1000 nM; in assay [2] it was 360 nM.

As to `O=C1Cc2ccccc2N1CCCCCN1CCN(c2ccccc2)CC1`, the values for the Ki in assay [1] and in assay [2] were 63 nM and above 1000 nM, respectively.

The term IC50 denotes the concentration that gives 50% inhibition. Consider `CN1C[C@@H](NS(=O)(=O)N(C)C)C[C@@H]2c3cccc4c3c(cn4C)C[C@H]21` [MESULERGINE], for which the IC50 in assay [6] was determined as 120 nM.

In the case of `O=C1Cc2ccccc2N1Cc1ccc(CN2CCN(c3cccc4ccccc34)CC2)cc1`, the Ki in assay [1] is above 1000 nM; in assay [2], 181 nM.

With `COc1ccccc1N1CCN(CCCCCN2C(=O)Cc3ccccc32)CC1`, the Ki is 63 nM in assay [1] and above 1000 nM in assay [2].

Turning to `O=C1c2cccc3cccc(c23)N1CCCCCN1CCN(c2ccccc2)CC1` [UCM-5600], the Ki in assay [1] is 89 nM. The Activity in assay [7] worked out at 92%.
